Experimental data: ChEMBL document CHEMBL4020705, “Investigation of aryl isonitrile compounds with potent, broad-spectrum antifungal activity” (Bioorg Med Chem, 2017)
Values after ≈ are worked out from the molar mass of the structure shown.

How the values were obtained:
[1] = test system: Candida albicans; experiment: Antifungal activity against Candida albicans NR-29448 after 44 hrs by broth dilution assay; assay type: functional; settings: NR-29448, 44 h
In short: (§1)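 Yeast broth microdilution per CLSI M27-A3, in RPMI-1640. Incubation is at 37 °C for at least 44 h. MIC is the lowest concentration with no visible growth, read by eye.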

[2] = test system: Candida albicans; experiment: Fungicidal activity against Candida albicans NR-29448 after 18 hrs; assay type: functional; settings: NR-29448, 18 h, read-out: MFC99.9
In short: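 Starting from the MIC plate, 5 μL aliquots are taken from wells with no growth and spotted onto YPD agar. After 18 h at 37 °C, MFC is recorded as the concentration giving a >99.9% decrease in CFU.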

[3] = test system: Candida albicans; experiment: Antifungal activity against Candida albicans ATCC 29351 after 44 hrs by broth dilution assay; assay type: functional; settings: ATCC 29351, 44 h; in short: as §1
[4] = test system: Candida albicans; experiment: Antifungal activity against Candida albicans ATCC 27365 after 44 hrs by broth dilution assay; assay type: functional; settings: ATCC 27365, 44 h; in short: as §1
[5] = test system: Candida albicans; experiment: Antifungal activity against Candida albicans NR-29368 after 44 hrs by broth dilution assay; assay type: functional; settings: NR-29368, 44 h; in short: as §1
[6] = test system: Candida albicans; experiment: Antifungal activity against Candida albicans NR-29446 after 44 hrs by broth dilution assay; assay type: functional; settings: NR-29446, 44 h; in short: as §1
[7] = test system: Candida albicans; experiment: Antifungal activity against Candida albicans ATCC MYA 573 after 44 hrs by broth dilution assay; assay type: functional; settings: ATCC MYA 573, 44 h; in short: as §1
[8] = test system: Candida albicans; experiment: Antifungal activity against Candida albicans ATCC 64124 after 44 hrs by broth dilution assay; assay type: functional; settings: ATCC 64124, 44 h; in short: as §1
[9] = test system: Pichia kudriavzevii; experiment: Antifungal activity against Candida krusei ATCC 14243 after 44 hrs by broth dilution assay; assay type: functional; settings: ATCC 14243, 44 h; in short: as §1
[10] = test system: Pichia kudriavzevii; experiment: Antifungal activity against Candida krusei ATCC 34135 after 44 hrs by broth dilution assay; assay type: functional; settings: ATCC 34135, 44 h; in short: as §1
[11] = test system: Candida parapsilosis; experiment: Antifungal activity against Candida parapsilosis ATCC 22019 after 44 hrs by broth dilution assay; assay type: functional; settings: Lodderomyces parapsilosis, ATCC 22019, 44 h; in short: as §1
[12] = test system: Nakaseomyces glabratus; experiment: Antifungal activity against Candida glabrata ATCC MYA-2950 after 44 hrs by broth dilution assay; assay type: functional; settings: ATCC MYA-2950, 44 h; in short: as §1
[13] = test system: Nakaseomyces glabratus; experiment: Antifungal activity against Candida glabrata ATCC 66032 after 44 hrs by broth dilution assay; assay type: functional; settings: ATCC 66032, 44 h; in short: as §1
[14] = test system: Candida tropicalis; experiment: Antifungal activity against Candida tropicalis ATCC 1369 after 44 hrs by broth dilution assay; assay type: functional; settings: ATCC 1369, 44 h; in short: as §1
[15] = test system: Candida tropicalis; experiment: Antifungal activity against Candida tropicalis ATCC 13803 after 44 hrs by broth dilution assay; assay type: functional; settings: ATCC 13803, 44 h; in short: as §1
[16] = test system: Cryptococcus gattii species complex; experiment: Antifungal activity against Cryptococcus gattii NR-43208 after 68 hrs by broth dilution assay; assay type: functional, Cryptococcus bacillisporus; settings: NR-43208, 68 h
In short: (§2)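 Cryptococcus MIC follows CLSI M27-A3 broth dilution in RPMI-1640. Incubation is at 37 °C for 68 h, and the MIC is read by visual inspection.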

[17] = test system: Cryptococcus gattii species complex; experiment: Antifungal activity against Cryptococcus gattii NR-43209 after 68 hrs by broth dilution assay; assay type: functional, Cryptococcus bacillisporus; settings: NR-43209, 68 h; in short: as §2
[18] = test system: Cryptococcus neoformans; experiment: Antifungal activity against Cryptococcus neoformans NR-41292 after 68 hrs by broth dilution assay; assay type: functional; settings: NR-41292, 68 h; in short: as §2
[19] = test system: HRT-18 cell line; experiment: Cytotoxicity against human HRT18 cells assessed as cell viability at 128 uM after 2 hrs by MTS assay; assay type: cell-based; settings: hrt-18, 2 h
In short: (§3)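 HRT-18 cells are grown in RPMI-1640 with 10% fetal horse serum at 37 °C, 5% CO2. Compounds are added in triplicate for 2 h, with DMSO-matched vehicle controls. MTS is then added for 4 h and absorbance read at 490 nm. Viability is given as % of DMSO control, mean ± SD. Two-way ANOVA with Dunnett's test.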

[20] = test system: HRT-18 cell line; experiment: Cytotoxicity against human HRT18 cells assessed as cell viability at 256 uM after 2 hrs by MTS assay; assay type: cell-based; settings: hrt-18, 2 h; in short: as §3
[21] = test system: Aspergillus niger; experiment: Antifungal activity against Aspergillus niger ATCC 6275 after 44 hrs by broth dilution assay; settings: ATCC 6275, 44 h
[22] = test system: Aspergillus niger; experiment: Antifungal activity against Aspergillus niger ATCC 16888 after 44 hrs by broth dilution assay; settings: ATCC 16888, 44 h
[23] = test system: Aspergillus fumigatus; experiment: Antifungal activity against Aspergillus fumigatus NR-35302 after 44 hrs by broth dilution assay; settings: NR-35302, 44 h
[24] = test system: Aspergillus fumigatus; experiment: Antifungal activity against Aspergillus fumigatus NR-35301 after 44 hrs by broth dilution assay; settings: NR-35301, 44 h
[25] = test system: Aspergillus brasiliensis; experiment: Antifungal activity against Aspergillus brasiliensis ATCC 16404 after 44 hrs by broth dilution assay; settings: ATCC 16404, 44 h

## CC/C(=C\c1ccccc1)c1ccccc1
[1]
  MIC: > 64 µM
[2]
  MFC: > 64 µM

## N#Cc1ccccc1/C=C/c1ccccc1
[1]
  MIC: > 64 µM
[2]
  MFC: > 64 µM

## Nc1ccccc1/C=C/c1ccccc1
[1]
  MIC: 64 µM (≈ 12.5 µg/mL)

## N#Cc1ccc(/C=C/c2ccccc2)cc1
[1]
  MIC: 2 µM (≈ 0.411 µg/mL)
[2]
  MFC: > 64 µM
[3]
  MIC: 1 µM (≈ 0.205 µg/mL)
[4]
  MIC: 1 µM (≈ 0.205 µg/mL)
[5]
  MIC: 2 µM (≈ 0.411 µg/mL)
[6]
  MIC: 1 µM (≈ 0.205 µg/mL)
[7]
  MIC: 1 µM (≈ 0.205 µg/mL)
[8]
  MIC: 2 µM (≈ 0.411 µg/mL)
[9]
  MIC: 32 µM (≈ 6.57 µg/mL)
[10]
  MIC: 16 µM (≈ 3.28 µg/mL)
[11]
  MIC: 2 µM (≈ 0.411 µg/mL)
[12]
  MIC: 8 µM (≈ 1.64 µg/mL)
[13]
  MIC: 8 µM (≈ 1.64 µg/mL)
[14]
  MIC: 16 µM (≈ 3.28 µg/mL)
[15]
  MIC: 4 µM (≈ 0.821 µg/mL)
[16]
  MIC: ≤ 0.5 µM
[17]
  MIC: ≤ 0.5 µM
[18]
  MIC: ≤ 0.5 µM
[19]
  Activity: Non-Toxic
[20]
  Activity: Non-Toxic
[21]
  MIC: > 64 µM
[22]
  MIC: > 64 µM
[23]
  MIC: 32 µM (≈ 6.57 µg/mL)
[24]
  MIC: 64 µM (≈ 13.1 µg/mL)
[25]
  MIC: > 64 µM

## CC/C(=C\c1ccccc1C#N)c1ccc(OC)cc1
[1]
  MIC: > 64 µM
[2]
  MFC: > 64 µM

## COc1cccc(/C=C/c2ccccc2C#N)c1
[1]
  MIC: 16 µM (≈ 3.76 µg/mL)

## N#Cc1ccccc1/C=C/c1ccc([N+](=O)[O-])cc1
[1]
  MIC: 8 µM (≈ 2 µg/mL)
[2]
  MFC: 64 µM (≈ 16 µg/mL)

## CCCCc1ccc(/C=C/c2ccccc2C#N)cc1
[1]
  MIC: 8 µM (≈ 2.09 µg/mL)
[2]
  MFC: 64 µM (≈ 16.7 µg/mL)

## N#Cc1cccc(/C=C/c2ccccc2)c1
[1]
  MIC: 4 µM (≈ 0.821 µg/mL)
[2]
  MFC: 32 µM (≈ 6.57 µg/mL)

## N#Cc1ccccc1C=C1CCCCC1
[1]
  MIC: 4 µM (≈ 0.789 µg/mL)
[2]
  MFC: > 64 µM

## COc1ccc(/C=C/c2ccccc2C#N)cc1
[1]
  MIC: 1 µM (≈ 0.235 µg/mL)
[2]
  MFC: > 64 µM

## C/C(=C\c1ccccc1C#N)c1ccccc1
[1]
  MIC: 8 µM (≈ 1.75 µg/mL)
[2]
  MFC: > 64 µM

## N#Cc1ccccc1/C=C/c1ccc(F)cc1
[1]
  MIC: 64 µM (≈ 14.3 µg/mL)

## N#Cc1ccccc1-c1ccccc1
[1]
  MIC: 0.5 µM (≈ 0.0896 µg/mL)
[2]
  MFC: > 64 µM

## OC(Cn1cncn1)(Cn1cncn1)c1ccc(F)cc1F [FLUCONAZOLE]
[1]
  MIC: 0.5 µM (≈ 0.153 µg/mL)
[2]
  MFC: > 64 µM
[3]
  MIC: ≤ 0.5 µM
[4]
  MIC: 1 µM (≈ 0.306 µg/mL)
[5]
  MIC: > 64 µM
[6]
  MIC: > 64 µM
[7]
  MIC: > 64 µM
[8]
  MIC: > 64 µM
[9]
  MIC: 64 µM (≈ 19.6 µg/mL)
[10]
  MIC: 64 µM (≈ 19.6 µg/mL)
[12]
  MIC: > 64 µM
[13]
  MIC: > 64 µM
[14]
  MIC: > 64 µM
[15]
  MIC: > 64 µM
[16]
  MIC: 8 µM (≈ 2.45 µg/mL)
[17]
  MIC: 8 µM (≈ 2.45 µg/mL)
[18]
  MIC: 8 µM (≈ 2.45 µg/mL)
[21]
  MIC: > 64 µM
[22]
  MIC: > 64 µM
[23]
  MIC: > 64 µM
[24]
  MIC: > 64 µM
[25]
  MIC: > 64 µM
